The list is not random: actives were taken first. Their share in the collection is about 3.7%.
rCAG binder: binders of r(CAG) RNA repeats, primary screen, biochemical, fluorescence; hit rate 1.3% among 370,000; AID 651821, 2012; r(CAG) RNA repeat, TO-PRO-1 dye displacement fluorescence; inhibition, % at 3 µM;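 active = inhibition above the plate cutoff, the mean of all test compounds on that plate plus 3 SD, cut at about 35% in these data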;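 also: 0% = DMSO alone and 100% = 100 µM mitoxantrone as full dye displacement; higher means more dye released from RNA so lower well fluorescence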
TAAR1 ag: human TAAR1 agonists, primary screen, Fluo-8 calcium fluorescence, CHO RD-HGA16 cells | Trace amine-associated receptor 1 (Homo sapiens), Q96RJ0 | vehicle wells 0%, saturating PEA agonist 100% | activation, % at 3 µM | hit rate 0.99% among 360,000 | AID 624467, 2012;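 active = activation above the mean activation of all test compounds in the run plus 3 SD, cut at about 38% in these data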
Target sequence (Q96RJ0 whole entry, looked up): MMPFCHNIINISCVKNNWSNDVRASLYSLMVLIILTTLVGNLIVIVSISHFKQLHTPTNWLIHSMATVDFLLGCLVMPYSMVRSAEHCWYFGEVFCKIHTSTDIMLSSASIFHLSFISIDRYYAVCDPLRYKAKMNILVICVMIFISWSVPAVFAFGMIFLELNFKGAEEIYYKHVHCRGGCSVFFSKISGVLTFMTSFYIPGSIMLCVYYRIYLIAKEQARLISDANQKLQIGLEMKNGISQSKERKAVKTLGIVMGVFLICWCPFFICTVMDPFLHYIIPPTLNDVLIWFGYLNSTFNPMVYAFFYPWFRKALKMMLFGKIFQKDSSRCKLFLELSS
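Assay system: CHO-derived RD-HGA16 cells with stable Gα16 and human TAAR1; timing: 17-24 h seeding, 75 min 37 °C dye, 30 min RT; read-out: % activation from peak over basal fluorescence ratio, DMSO-to-PEA scaled; measured by: kinetic Fluo-8 calcium fluorescence; benchmarks: low control DMSO, high control PEA (EC100); doses: 3 µM single concentration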
HCV NS3 hel inh: inhibitors of HCV NS3 helicase, primary screen, biochemical, Cy5 molecular beacon fluorescence. NS3 helicase DNA unwinding. hit rate 0.56% among 290,000. inhibition, % at 10.9 µM;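 active = inhibition above the mean of all tested compounds plus 3 SD, set per campaign, cut at about 35% in these data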;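 also: 0% = DMSO wells and 100% = thioflavine S control wells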
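System: NS3 helicase fragment of HCV / Schedule: 1 h at 25 °C / Control set: DMSO alone as 0% and 110 µM thioflavine S as 100% / Reagent: Cy5/quencher beacon DNA duplex and ATP to start / Technique: Cy5 fluorescence / Replication: singlicate / Evaluation: % inhibition of end-to-start signal ratio versus controls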
HCV core dimer: inhibitors of HCV core protein dimerization, primary screen, biochemical, TR-FRET, high-throughput; TR-FRET GST/Flag-core106 dimerization, 1536-well; inhibition, % at 5 µM; hit rate 0.33% among 300,000;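 active = inhibition above the mean of all tested compounds plus 3 SD, set per screening campaign, cut at about 45% in these data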
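Assay system: GST-tagged and Flag-tagged HCV core protein residues 1-106 / Times: compound-protein-antibody incubation 4 h at 22.5 °C / Signal: time-resolved FRET, ex 340 nm, em 617 and 671 nm / Evaluation: % inhibition based on acceptor/donor emission ratio / Benchmarks: wells lacking GST-core106 and wells with excess unlabelled core106 / Repeats: singlicate, one well per compound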
TAAR1 antag: human TAAR1 antagonists, primary screen, Fluo-8 calcium fluorescence, CHO RD-HGA16 cells. antagonist. hit rate 1.5% among 360,000. inhibition, % at 3 µM. AID 624466, 2012;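 active = inhibition above a per-plate cutoff, the mean inhibition of test compounds on that plate plus 3 SD, cut at about 49% in these data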;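 also: 0% = DMSO plus EC80 beta-PEA response and 100% = DMSO alone without agonist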
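Assay system: RD-HGA16 CHO cells with stable hTAAR1 and Gα16 / Reagent: EC80 β-phenethylamine stimulus / Doses: 3 µM, single point / Timing: dye loading 75 min at 37 °C, then 30 min room temperature / Measured by: Fluo-8 intracellular calcium dye fluorescence, real-time kinetic reads / Controls: vehicle wells and EC80 agonist wells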
Starred values were filed as active, the others as inactive; . = no result given; ! = not active in a repeat.

SMILES	rCAG binder	TAAR1 ag	HCV NS3 hel inh	HCV core dimer	TAAR1 antag
CC1(C)S[C@@H]2[C@H](NC(=O)[C@H](N)c3ccccc3)C(=O)N2[C@H]1C(=O)O	57.8*!	-0.1	17.5	-0.1	0.8
Cc1cccc(CCNC(=O)Cn2ncc3c2-c2cc(C)ccc2OC3)c1	-0.3	.	.	.	.
COc1cccc(CN2CCC2(C)C(=O)Nc2cnc3ccccc3c2)c1F (stereo not drawn)	1.7	2.4	.	.	53.0*
CN1CCCN(C(=O)CN2C(=O)CC(C)(C)S(=O)(=O)c3ccccc32)CC1	2.6	.	.	.	.
Cc1cc(C)nc(Nc2nc(C(N)Cc3ccc(F)cc3)cs2)n1 (stereo not drawn)	13.4	27.8	.	.	1.9
COC(=O)C1CCCN(C(=O)C2CCN(S(=O)(=O)c3ccccc3[N+](=O)[O-])CC2)C1 (stereo not drawn)	4.9	.	.	.	.
COc1ccc(N(CC(=O)NCCSCc2ccccc2C)S(=O)(=O)c2ccccc2)cc1	-0.2	4.7	-15.1	-0.6	51.6*
O=C1c2cccc3cccc(c23)C(=O)N1c1ccc(O)cc1	3.4	2.4	23.8	2.9	-11.2
c1nc2nc3c(c(N4CCCC4)n2n1)CCCC3	2.0	.	.	.	.
COc1ccccc1C(=O)N(Cc1ccccn1)CC1CCCO1 (stereo not drawn)	6.4	.	.	.	.
O=C1/C(=C/c2ccccn2)SC(=S)N1NS(=O)(=O)c1ccccc1	32.3	1.8	-3.7	-0.8	5.6
CCN(C(=O)COc1cc(=O)n(CC)c2ccccc12)c1cc(Cl)ccc1OC	-1.0	8.2	-1.2	3.3	48.8*
O=c1c2c3c(sc2n(CCN2CCCCC2)c(=O)n1Cc1ccco1)CCCCC3	4.6	24.6	-8.8	5.9	-4.4
Cc1ccc(NC(=O)NCC2CCN(Cc3cccc(Cl)c3)CC2)cc1Cl	6.8	42.0*	-43.4	-2.0	20.1
COc1ccc([N+](=O)[O-])cc1NC(=O)CSc1nccc(C)n1	11.2	1.5	5.9	51.1*	-20.0
O=C(c1cc(-c2cccs2)nc2ccccc12)N1CCN(c2ccccc2O)CC1	5.2	25.6	3.7	4.9	58.4*
CCN(CC)c1ccc(S(=O)(=O)N2CCOCC2)cc1NC(=O)COC(=O)/C=C/c1ccc(C)o1	7.9	8.3	.	4.8	64.5*
COc1ccc(-c2csc(NC(=O)C3=NN(c4ccccc4)C(=O)CC3)n2)cc1	2.8	18.3	17.2	12.3	56.6*
CC(=O)N1CCN(C(=O)C2CCCN(C(=O)c3ccc4c(c3)NC(=O)CS4)C2)CC1 (stereo not drawn)	1.4	.	.	.	.
COc1cccc(C(=O)Nc2ccc(C(=O)NCC3COc4ccccc4O3)cc2)c1 (stereo not drawn)	5.9	.	.	.	.
Cc1ccccc1C(=O)NC1CCCCN(Cc2cccc(C(F)(F)F)c2)C1=O (stereo not drawn)	-1.1	.	.	.	.
CCCC(=O)OC12CCCN(C1)/C(=C/c1ccc(OC)cc1)C2 (stereo not drawn)	0.5	.	.	.	.
N#Cc1cc([N+](=O)[O-])ccc1N1CCN(c2ccccc2O)CC1	0.8	16.9	0.0	7.7	52.2*
COc1ccc(NS(=O)(=O)c2ccc(Oc3cccc(C(=O)O)c3)cc2)cc1	9.8	-0.7	19.0	3.1	9.0
Cc1cc(C)n2nc3nc(N4CCCC4)nc(-c4ccccc4)c3c2n1	.	.	2.3	47.8*	.
SMILES	rCAG binder	TAAR1 ag	HCV NS3 hel inh	HCV core dimer	TAAR1 antag
COc1ccc(CN(CCN2CCOCC2)C(=O)c2cc(F)cc(F)c2)cc1OC	-1.4	.	.	.	.
O=C(Nc1ccccc1N1CCN(C(=O)c2ccc(Cl)cc2)CC1)c1ccc(Br)cc1	1.5	5.9	-7.2	13.8	18.2
CCOc1ccc(C(C(=O)NCC2CCCO2)N(C(=O)c2snc(C(N)=O)c2N)c2ccc(F)cc2)cc1 (stereo not drawn)	-0.9	27.9	-19.2	9.9	49.2*
CC(C)C[C@@H]1COc2cc(N3CCSCC3)ccc2S(=O)(=O)N1C	4.9	.	.	.	.
COc1ccc(N(C)S(=O)(=O)c2cccc(C(=O)Nc3cc(OC)ccc3OC)c2)cc1	1.3	4.4	-4.8	9.9	10.0
O=C1C=C(c2ccccc2)CC(c2cccs2)C1n1cnc([N+](=O)[O-])c1 (stereo not drawn)	10.7	18.6	12.4	47.3*	-3.6
CN(C)S(=O)(=O)Oc1cccc(C(=O)Nc2ccc(Cl)c(Cl)c2)c1	10.9	40.6*	-8.1	0.7	60.5*
CCn1ncc(C2=NOC(C(=O)NCCc3ccccc3)C2)c1C (stereo not drawn)	0.1	61.1*	-3.5	-5.2	43.2
O=C1Nc2ccccc2C1=Nc1ccc(S(=O)(=O)Nc2nccs2)cc1	48.2*	-1.6	2.0	0.6	-4.3
O=C(Oc1ccc2c(c1)OCO2)c1cc2c(s1)CCC2	27.8	10.0	21.3	86.8*	-7.2
CC1(OC(=O)c2cccs2)C(=O)C=C2C=C(c3ccsc3)OC=C2C1=O (stereo not drawn)	.	.	.	22.5	.
O=C(c1ccc(N2CCN(C(=O)c3ccc(F)cc3F)CC2)cc1)c1cccc(F)c1	-6.3	3.9	-2.7	13.7	62.7*
O=C(C1CCCN1S(=O)(=O)c1ccc(Cl)s1)N1CCc2ccccc2C1 (stereo not drawn)	3.5	.	.	.	.
Cc1ccc(Cn2c(SCC(=O)Nc3cc(C)on3)nc3ccccc3c2=O)cc1	-1.4	0.0	11.8	61.8*	1.6
O=[N+]([O-])c1cccc(NCCCN2CCC(C(O)(c3ccccc3)c3ccccc3)CC2)c1	4.2	.	.	.	.
O=C1C[C@@H](c2ccccc2)N=C2N(Cc3ccc4c(c3)OCO4)C/C(=C/c3ccccc3)N12	7.3	.	.	.	.
COC(=O)c1cc2c(c3c4cc(F)ccc4n(S(=O)(=O)c4ccccc4)c13)C(=O)N(Cc1ccc(C(F)(F)F)cc1)C2	12.5	-0.7	.	.	-41.5
COc1ccc(-c2csc(NC(=O)c3cccc(N4C(=O)CCC4=O)c3)n2)cc1C	4.5	12.4	-12.7	-7.7	48.9*
